From ChEMBL document CHEMBL1134513, “Synthesis and activities of pyoverdin-quinolone adducts: a prospective approach to a specific Therapy against Pseudomonas aeruginosa” (2001)
Values after ≈ are worked out from the molar mass of the structure shown.

What was measured:
Pseudomonas aeruginosa [1] = assay: Minimum inhibitory concentration against Pseudomonas aeruginosa IAI measured in succinate (SC) solid media; assay type: functional
Pseudomonas aeruginosa [2] = assay: Minimum inhibitory concentration against Pseudomonas aeruginosa K690, measured in succinate (SC) solid media; assay type: functional
Pseudomonas aeruginosa [3] = assay: Minimum inhibitory concentration against Pseudomonas aeruginosa IAI, measured in Muller-Hinton (MH) solid media; assay type: functional
Pseudomonas aeruginosa [4] = assay: Minimum inhibitory concentration against Pseudomonas aeruginosa ATCC 27853 measured in succinate (SC) solid media; assay type: functional
Pseudomonas aeruginosa [5] = assay: Minimum inhibitory concentration against Pseudomonas aeruginosa ATCC 15692 measured in succinate (SC) solid media; assay type: functional
Pseudomonas aeruginosa [6] = assay: Minimum inhibitory concentration against Pseudomonas aeruginosa ATCC 27853 measured in Muller-Hinton (MH) solid media; assay type: functional
Pseudomonas aeruginosa [7] = assay: Minimum inhibitory concentration against Pseudomonas aeruginosa ATCC 15692 measured in Muller-Hinton (MH) solid media; assay type: functional
Pseudomonas aeruginosa [8] = assay: Minimum inhibitory concentration against Pseudomonas aeruginosa K690, measured in Muller-Hinton (MH) solid media; assay type: functional
Pseudomonas aeruginosa [9] = assay: Minimum inhibitory concentration against Pseudomonas aeruginosa IAI measured in succinate (SC) liquid media; assay type: functional
Pseudomonas aeruginosa [10] = assay: Minimum inhibitory concentration against Pseudomonas aeruginosa ATCC 27853 measured in Muller-Hinton (MH) liquid media; assay type: functional
Pseudomonas aeruginosa [11] = assay: Minimum inhibitory concentration against Pseudomonas aeruginosa ATCC 27853 measured in succinate (SC) liquid media; assay type: functional
Pseudomonas aeruginosa [12] = assay: Minimum inhibitory concentration against Pseudomonas aeruginosa ATCC 15692 measured in Muller-Hinton (MH) liquid media; assay type: functional
How it was run: (§1)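 Broth microdilution in Müller-Hinton medium, highest final concentration generally 64 µg/mL, final inoculum 10^6 cells/mL, 18 h at 37 °C. […] Adducts expressed as µg/mL quinolone equivalents.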

Pseudomonas aeruginosa [13] = assay: Minimum inhibitory concentration against Pseudomonas aeruginosa ATCC 15692 measured in succinate (SC) liquid media; assay type: functional
Pseudomonas aeruginosa [14] = assay: Minimum inhibitory concentration against Pseudomonas aeruginosa IAI, measured in Muller-Hinton (MH) liquid media; assay type: functional; how it was run: as §1
[15] = Minimum effective dose required for the inhibition of Escherichia coli gyrase

SMILES | MIC (Pseudomonas aeruginosa [1]) [µg/mL] | MIC (Pseudomonas aeruginosa [2]) [µg/mL] | MIC (Pseudomonas aeruginosa [3]) [µg/mL] | MIC (Pseudomonas aeruginosa [4]) [µg/mL] | MIC (Pseudomonas aeruginosa [5]) [µg/mL] | MIC (Pseudomonas aeruginosa [6]) [µg/mL] | MIC (Pseudomonas aeruginosa [7]) [µg/mL] | MIC (Pseudomonas aeruginosa [8]) [µg/mL] | MIC (Pseudomonas aeruginosa [9]) [µg/mL] | MIC (Pseudomonas aeruginosa [10]) [µg/mL] | MIC (Pseudomonas aeruginosa [11]) [µg/mL] | MIC (Pseudomonas aeruginosa [12]) [µg/mL] | MIC (Pseudomonas aeruginosa [13]) [µg/mL] | MIC (Pseudomonas aeruginosa [14]) [µg/mL] | MED [15] [µg/mL]
C[C@@H](O)[C@@H]1NC(=O)[C@H](CCCN(O)C=O)NC(=O)[C@@H](NC(=O)[C@](C)(CCCN(O)C=O)NC(=O)[C@@H](CO)NC(=O)[C@H](CCCN=C(N)N)NC(=O)[C@@H](CO)NC(=O)[C@@H]2CCNc3c(NC(=O)CCC(=O)NCCNC(=O)CCC(=O)N4CCN(c5cc6nc7c(cc6cc5F)c(=O)c(C(=O)O)cn7C)CC4)cc4cc(O)c(O)cc4[n+]32)CCCCNC(=O)[C@H]([C@@H](C)O)NC1=O | 8 | 4 | 32 | 8 | 8 | > 64 | 16 | 64 |  |  |  |  |  |  | 
C[C@@H](O)[C@@H]1NC(=O)[C@H](CCCN(O)C=O)NC(=O)[C@@H](NC(=O)[C@](C)(CCCN(O)C=O)NC(=O)[C@@H](CO)NC(=O)[C@H](CCCN=C(N)N)NC(=O)[C@@H](CO)NC(=O)[C@@H]2CCNc3c(NC(=O)CCC(=O)NCCNC(=O)CCC(=O)OCOC(=O)N4CCN(c5cc6nc7c(cc6cc5F)c(=O)c(C(=O)O)cn7C)CC4)cc4cc(O)c(O)cc4[n+]32)CCCCNC(=O)[C@H]([C@@H](C)O)NC1=O [BENZONAPHTHYRIDONE BPL ADDUCT] | 1 | 8 | 16 | 4 | 1 | 64 | 8 | 32 | 2 | 32 | 32 | 4 | 2 | 8 | 
C[C@H](O)[C@@H]1NC(=O)[C@H](CCCN(O)C=O)NC(=O)[C@@H](NC(=O)[C@](C)(CCCN(O)C=O)NC(=O)[C@@H](CO)NC(=O)[C@H](CCCN=C(N)N)NC(=O)[C@H](CO)NC(=O)[C@@H]2CCNc3c(NC(=O)CCC(=O)NCCNC(=O)CCC(=O)N4CCN(c5cc6nc7c(cc6cc5F)c(=O)c(C(=O)O)cn7C)CC4)cc4cc(O)c(O)cc4[n+]32)CCCCNC(=O)[C@@H]([C@H](C)O)NC1=O |  |  |  |  |  |  |  |  |  |  |  |  |  |  | 25
CCn1cc(C(=O)O)c(=O)c2cc(F)c(N3CCN(C(=O)CCC(=O)NCCNC(=O)CCC(=O)Nc4cc5cc(O)c(O)cc5[n+]5c4NCC[C@H]5C(=O)N[C@H](CO)C(=O)N[C@@H](CCCN=C(N)N)C(=O)N[C@H](CO)C(=O)N[C@@](C)(CCCN(O)C=O)C(=O)N[C@H]4CCCCNC(=O)[C@H]([C@@H](C)O)NC(=O)[C@H]([C@@H](C)O)NC(=O)[C@H](CCCN(O)C=O)NC4=O)CC3)cc21 | 4 | 8 | 32 | 8 | 2 | > 64 | 8 | 32 |  |  |  |  |  |  | 
CCn1cc(C(=O)O)c(=O)c2cc(F)c(N3CCN(C(=O)OCOC(=O)CCC(=O)NCCNC(=O)CCC(=O)Nc4cc5cc(O)c(O)cc5[n+]5c4NCC[C@H]5C(=O)N[C@@H](CO)C(=O)N[C@@H](CCCN=C(N)N)C(=O)N[C@H](CO)C(=O)N[C@@](C)(CCCN(O)C=O)C(=O)N[C@H]4CCCCNC(=O)[C@@H]([C@H](C)O)NC(=O)[C@H]([C@H](C)O)NC(=O)[C@H](CCCN(O)C=O)NC4=O)CC3)cc21 |  |  |  |  |  |  |  |  |  |  |  |  |  |  | 50
C[C@H](O)[C@@H]1NC(=O)[C@H](CCCN(O)C=O)NC(=O)[C@@H](NC(=O)[C@](C)(CCCN(O)C=O)NC(=O)[C@@H](CO)NC(=O)[C@H](CCCN=C(N)N)NC(=O)[C@@H](CO)NC(=O)[C@@H]2CCNc3c(NC(=O)CCC(=O)NCCNC(=O)CCC(=O)OCOC(=O)N4CCN(c5cc6nc7c(cc6cc5F)c(=O)c(C(=O)O)cn7C)CC4)cc4cc(O)c(O)cc4[n+]32)CCCCNC(=O)[C@@H]([C@H](C)O)NC1=O |  |  |  |  |  |  |  |  |  |  |  |  |  |  | 25
CCn1cc(C(=O)O)c(=O)c2cc(F)c(N3CCNCC3)cc21 [NORFLOXACIN] | 0.03 (≈ 0.0939 µM) | 4 (≈ 12.5 µM) | 1 (≈ 3.13 µM) | 0.25 (≈ 0.783 µM) | 0.06 (≈ 0.188 µM) | 2 (≈ 6.26 µM) | 0.25 (≈ 0.783 µM) | 8 (≈ 25.1 µM) | 0.25 (≈ 0.783 µM) | 4 (≈ 12.5 µM) | 2 (≈ 6.26 µM) | 1 (≈ 3.13 µM) | 0.25 (≈ 0.783 µM) | 1 (≈ 3.13 µM) | 
Cn1cc(C(=O)O)c(=O)c2cc3cc(F)c(N4CCNCC4)cc3nc21 | 16 (≈ 44.9 µM) | 16 (≈ 44.9 µM) | 16 (≈ 44.9 µM) | 8 (≈ 22.4 µM) | 4 (≈ 11.2 µM) | 16 (≈ 44.9 µM) | 8 (≈ 22.4 µM) | 32 (≈ 89.8 µM) | 32 (≈ 89.8 µM) | 32 (≈ 89.8 µM) | > 64 | 16 (≈ 44.9 µM) | 64 (≈ 180 µM) | 16 (≈ 44.9 µM) | 4
CCn1cc(C(=O)O)c(=O)c2cc(F)c(N3CCN(C(=O)CCC(=O)NCCNC(=O)CCC(=O)Nc4cc5cc(O)c(O)cc5[n+]5c4NCC[C@H]5C(=O)N[C@@H](CO)C(=O)N[C@@H](CCCN=C(N)N)C(=O)N[C@H](CO)C(=O)N[C@@](C)(CCCN(O)C=O)C(=O)N[C@H]4CCCCNC(=O)[C@@H]([C@H](C)O)NC(=O)[C@H]([C@H](C)O)NC(=O)[C@H](CCCN(O)C=O)NC4=O)CC3)cc21 |  |  |  |  |  |  |  |  |  |  |  |  |  |  | 50
CCn1cc(C(=O)O)c(=O)c2cc(F)c(N3CCN(C(=O)OCOC(=O)CCC(=O)NCCNC(=O)CCC(=O)Nc4cc5cc(O)c(O)cc5[n+]5c4NCC[C@H]5C(=O)N[C@H](CO)C(=O)N[C@@H](CCCN=C(N)N)C(=O)N[C@H](CO)C(=O)N[C@@](C)(CCCN(O)C=O)C(=O)N[C@H]4CCCCNC(=O)[C@H]([C@@H](C)O)NC(=O)[C@H]([C@@H](C)O)NC(=O)[C@H](CCCN(O)C=O)NC4=O)CC3)cc21 | 2 | 16 | 4 | 8 | 2 | 16 | 2 | 16 | 0.5 | 16 | 8 | 2 | 0.5 | 4 | 
